# ChEMBL document CHEMBL5058577, “EUbOPEN Chemogenomics Library 2 (Multiplex)” (2022)
# Test system: HEK-293T
# Test: Multiplex assay against HEK293T
# Format: toxicity, cell-based
# Settings: human
# Method in brief: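 Compound was added to live cells that had been stained at seeding with Hoechst33342, BioTracker Green Microtubule Cytoskeleton Dye, MitoTracker Red and Annexin V Alexa Fluor 680, and imaging followed on a CQ1 microscope at 37°C and 5% CO2. CellPathfinder machine-learning gating divided cells into Hoechst high-intensity objects or normal cells, normal cells into healthy, pyknosed or fragmented nuclei, and pyknosed cells into mitotic or apoptotic. Tubulin, mitochondrial-mass and membrane-permeability phenotypes are per cents of healthy-nucleus cells.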
# [1] = 12 h, 1 µM, compound concentration 1 uM, replicate 1
# [2] = 12 h, 1 µM, compound concentration 1 uM, replicate 2
# [3] = 12 h, 10 µM, compound concentration 10 uM, replicate 1
# [4] = 12 h, 10 µM, compound concentration 10 uM, replicate 2
# [5] = 24 h, 1 µM, compound concentration 1 uM, replicate 1
# [6] = 24 h, 1 µM, compound concentration 1 uM, replicate 2
# [7] = 24 h, 10 µM, compound concentration 10 uM, replicate 1
# [8] = 24 h, 10 µM, compound concentration 10 uM, replicate 2
# [9] = 48 h, 1 µM, compound concentration 1 uM, replicate 1
# [10] = 48 h, 1 µM, compound concentration 1 uM, replicate 2
# [11] = 48 h, 10 µM, compound concentration 10 uM, replicate 1
# [12] = 48 h, 10 µM, compound concentration 10 uM, replicate 2
structure (smiles),measurement,setting,value
CC(=O)Nc1cccc2c1c(Sc1ccc(Cl)cc1)c(C)n2CC(=O)O [AZD1981],Population Apoptotic (%),[1],37%
same,Population Fragmented Nuclei (%),[1],6%
same,Population Healthy Nuclei (%),[1],81%
same,Population Hoechst High Intensity Objects (%),[1],6%
same,Population Membrane Permeable-Phenotype (%),[1],0%
same,Population Mitochondria Different-Phenotype (%),[1],46%
same,Population Mitotic Cells (%),[1],62%
same,Population Normal (%),[1],93%
same,Population Pyknosed Nuclei (%),[1],11%
same,Population Tubulin-Different-Phenotype (%),[1],28%
same,Total Cell Count,[1],405
same,Population Apoptotic (%),[2],60%
same,Population Fragmented Nuclei (%),[2],5%
same,Population Healthy Nuclei (%),[2],80%
same,Population Hoechst High Intensity Objects (%),[2],8%
same,Population Mitochondria Different-Phenotype (%),[2],57%
same,Population Mitotic Cells (%),[2],40%
same,Population Normal (%),[2],91%
same,Population Pyknosed Nuclei (%),[2],13%
same,Population Tubulin-Different-Phenotype (%),[2],18%
same,Total Cell Count,[2],314
same,Population Apoptotic (%),[3],38%
same,Population Fragmented Nuclei (%),[3],8%
same,Population Healthy Nuclei (%),[3],78%
same,Population Hoechst High Intensity Objects (%),[3],7%
same,Population Membrane Permeable-Phenotype (%),[3],0%
same,Population Mitochondria Different-Phenotype (%),[3],44%
same,Population Mitotic Cells (%),[3],61%
same,Population Normal (%),[3],92%
same,Population Pyknosed Nuclei (%),[3],12%
same,Population Tubulin-Different-Phenotype (%),[3],29%
same,Total Cell Count,[3],403
same,Population Apoptotic (%),[4],60%
same,Population Fragmented Nuclei (%),[4],6%
same,Population Healthy Nuclei (%),[4],77%
same,Population Hoechst High Intensity Objects (%),[4],15%
same,Population Mitochondria Different-Phenotype (%),[4],60%
same,Population Mitotic Cells (%),[4],39%
same,Population Normal (%),[4],84%
same,Population Pyknosed Nuclei (%),[4],15%
same,Population Tubulin-Different-Phenotype (%),[4],26%
same,Total Cell Count,[4],318
same,Population Apoptotic (%),[5],20%
same,Population Fragmented Nuclei (%),[5],9%
same,Population Healthy Nuclei (%),[5],80%
same,Population Hoechst High Intensity Objects (%),[5],2%
same,Population Membrane Permeable-Phenotype (%),[5],0%
same,Population Mitochondria Different-Phenotype (%),[5],33%
same,Population Mitotic Cells (%),[5],79%
same,Population Normal (%),[5],97%
same,Population Pyknosed Nuclei (%),[5],9%
same,Population Tubulin-Different-Phenotype (%),[5],23%
same,Total Cell Count,[5],568
same,Population Apoptotic (%),[6],54%
same,Population Fragmented Nuclei (%),[6],7%
same,Population Hoechst High Intensity Objects (%),[6],9%
same,Population Mitochondria Different-Phenotype (%),[6],42%
same,Population Mitotic Cells (%),[6],45%
same,Population Normal (%),[6],90%
same,Population Pyknosed Nuclei (%),[6],11%
same,Population Tubulin-Different-Phenotype (%),[6],16%
same,Total Cell Count,[6],398
same,Population Apoptotic (%),[7],40%
same,Population Fragmented Nuclei (%),[7],7%
same,Population Healthy Nuclei (%),[7],79%
same,Population Hoechst High Intensity Objects (%),[7],4%
same,Population Membrane Permeable-Phenotype (%),[7],0%
same,Population Mitochondria Different-Phenotype (%),[7],28%
same,Population Mitotic Cells (%),[7],59%
same,Population Normal (%),[7],95%
same,Population Pyknosed Nuclei (%),[7],13%
same,Population Tubulin-Different-Phenotype (%),[7],25%
same,Total Cell Count,[7],526
same,Population Apoptotic (%),[8],59%
same,Population Fragmented Nuclei (%),[8],8%
same,Population Healthy Nuclei (%),[8],81%
same,Population Hoechst High Intensity Objects (%),[8],12%
same,Population Mitochondria Different-Phenotype (%),[8],45%
same,Population Mitotic Cells (%),[8],40%
same,Population Normal (%),[8],87%
same,Population Pyknosed Nuclei (%),[8],9%
same,Population Tubulin-Different-Phenotype (%),[8],19%
same,Total Cell Count,[8],387
same,Population Apoptotic (%),[9],21%
same,Population Fragmented Nuclei (%),[9],15%
same,Population Healthy Nuclei (%),[9],78%
same,Population Hoechst High Intensity Objects (%),[9],1%
same,Population Membrane Permeable-Phenotype (%),[9],1%
same,Population Mitochondria Different-Phenotype (%),[9],18%
same,Population Mitotic Cells (%),[9],78%
same,Population Normal (%),[9],98%
same,Population Pyknosed Nuclei (%),[9],6%
same,Population Tubulin-Different-Phenotype (%),[9],10%
same,Total Cell Count,[9],908
same,Population Apoptotic (%),[10],38%
same,Population Fragmented Nuclei (%),[10],13%
same,Population Healthy Nuclei (%),[10],79%
same,Population Hoechst High Intensity Objects (%),[10],3%
same,Population Mitochondria Different-Phenotype (%),[10],20%
same,Population Mitotic Cells (%),[10],61%
same,Population Normal (%),[10],96%
same,Population Tubulin-Different-Phenotype (%),[10],12%
same,Total Cell Count,[10],570
same,Population Apoptotic (%),[11],37%
same,Population Fragmented Nuclei (%),[11],14%
same,Population Healthy Nuclei (%),[11],78%
same,Population Hoechst High Intensity Objects (%),[11],2%
same,Population Membrane Permeable-Phenotype (%),[11],0%
same,Population Mitochondria Different-Phenotype (%),[11],18%
same,Population Mitotic Cells (%),[11],62%
same,Population Normal (%),[11],97%
same,Population Pyknosed Nuclei (%),[11],7%
same,Population Tubulin-Different-Phenotype (%),[11],11%
same,Total Cell Count,[11],751
same,Population Apoptotic (%),[12],33%
same,Population Fragmented Nuclei (%),[12],16%
same,Population Hoechst High Intensity Objects (%),[12],4%
same,Population Mitochondria Different-Phenotype (%),[12],26%
same,Population Mitotic Cells (%),[12],66%
same,Population Normal (%),[12],95%
same,Population Pyknosed Nuclei (%),[12],5%
same,Total Cell Count,[12],556
